Compound activity from PubChem.
This is a sample that favours compounds with a hit; in the whole collection about 2.8% have one here.
SR-BI DiI-HDL act – activators of SR-BI mediated DiI-HDL uptake, primary screen, ldlA[mSR-BI] CHO cells, DiI fluorescence. 0.096% of 320,000 active. activation, % at 12.5 µM. 3 h; 100 = double the neutral-control signal;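 active means mean replicate activation of at least 60% and every replicate at or above 60%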;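 further: 0% = median plate neutral-control signal and 100% = twice that signal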
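system = CHO ldlA[mSR-BI] cells, LDL receptor-null, SR-BI overexpressing | medium = Ham's F12 with 0.5% BSA, HEPES 25 mM, pH 7.4 | probe or stimulus = DiI-HDL 10 µg/mL | compound dosing = single-point compound dose | incubation = compound exposure 3 h, 37 °C | technique = DiI fluorescence, bottom read | read-out = cell-associated DiI fluorescence as measure of HDL uptake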
SR-BI DiI inh – inhibitors of SR-BI mediated HDL lipid uptake, primary screen, ldlA[mSR-BI] cells, fluorescence, single point. AID 488896, 2010. inhibition, % at 12.5 µM. 0.96% of 320,000 active. Scavenger receptor class B member 1 (Mus musculus), Q61009. ldlA[mSR-BI] CHO cells, DiI-HDL uptake fluorescence, 3 h;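 active means mean replicate inhibition of at least 70% and a set share of replicates each scoring 70 or more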;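 further: 0% = median of neutral control wells and 100% = median of positive control wells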
Target sequence (Q61009 whole entry, looked up): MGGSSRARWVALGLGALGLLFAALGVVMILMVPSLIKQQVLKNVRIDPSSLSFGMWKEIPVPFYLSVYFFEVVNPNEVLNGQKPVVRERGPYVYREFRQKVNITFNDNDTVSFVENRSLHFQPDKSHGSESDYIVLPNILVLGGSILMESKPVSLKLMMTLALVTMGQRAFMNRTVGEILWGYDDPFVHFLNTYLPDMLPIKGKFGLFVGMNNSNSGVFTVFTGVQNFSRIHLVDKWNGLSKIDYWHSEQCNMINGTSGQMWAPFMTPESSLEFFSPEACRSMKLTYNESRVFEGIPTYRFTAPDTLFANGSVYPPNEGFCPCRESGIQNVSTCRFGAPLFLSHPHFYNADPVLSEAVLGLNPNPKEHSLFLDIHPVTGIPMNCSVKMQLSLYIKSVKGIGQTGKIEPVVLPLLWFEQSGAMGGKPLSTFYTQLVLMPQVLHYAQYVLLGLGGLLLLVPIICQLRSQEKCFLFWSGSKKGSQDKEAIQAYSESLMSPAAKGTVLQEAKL
dFosB activator – activators of delta FosB homodimer, primary screen, biochemical, fluorescence polarization, TAMRA-CDK5 oligo, single point; Protein FosB (Mus musculus), P13346; purified delta FosB; percent of positive-control signal above neutral wells; activation, % at 25 µM; 0.99% of 340,000 active;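 active means mean activation above about 17%, with every replicate also reaching it, limit read from the data, passing the limit was not always enough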
CAL PDZ FP-1 – untagged CAL PDZ binding inhibitors, primary screen, biochemical, fluorescence polarization, HTS; 0.92% of 300,000 active; Golgi-associated PDZ and coiled-coil motif-containing protein (Homo sapiens), Q9HD26; inhibition, % at 24.9 µM; AID 602252, 2012; purified CAL PDZ, TMR-peptide fluorescence polarization, 1 h;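 active means mean inhibition of at least 30% with at least half of replicates also reaching 30%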;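 further: 0% = DMSO neutral control and 100% = excess unlabeled competitor peptide PRC23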
CAL PDZ FP-2 – CAL PDZ peptide-binding inhibitors, primary screen, biochemical, fluorescence polarization, Cer-tagged CAL PDZ, HTS; purified CAL PDZ, TMR-peptide fluorescence polarization, 1 h; inhibition, % at 20 µM; 0.02% of 330,000 active; Golgi-associated PDZ and coiled-coil motif-containing protein (Homo sapiens), Q9HD26;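 active means highest replicate inhibition of at least 40%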;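 further: plate controls were DMSO neutral control wells for no effect and unlabeled competitor peptide control wells for full effect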
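Assay system – tagged CAL PDZ protein CerCALP, purified · Timing – 1 h at RT · Compound – single point, 20 µM · Measured by – fluorescence polarization from S- and P-plane intensities, G-factor corrected · Evaluation – inhibition from polarization loss · Probe or stimulus – TMR reporter peptide T*-PRC34 · Buffer or medium – pH 7.4 phosphate-saline buffer, reducing agent, detergent, IgG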
* = called active by the depositor; ? = inconclusive; · = not tested or not shown.

SMILES	SR-BI DiI-HDL act	SR-BI DiI inh	dFosB activator	CAL PDZ FP-1	CAL PDZ FP-2
COc1cc(NS(=O)(=O)c2ccc(NC(=S)NC(=O)c3sc4ccccc4c3Cl)cc2)nc(OC)n1	-7	7	-3	-3	-3
O=c1nccc(Nc2ccccc2)[nH]1	-10	10	-1	63*	0
C=Cc1cccc(NC(=O)c2ccc(NC(=O)c3ccco3)cc2)c1	-92	92*	2	2	-1
COc1ccc(N(CC(=O)NCCc2ccc(C)cc2)S(=O)(=O)c2c(C)noc2C)cc1	28	-28	-7	1	-2
Oc1cccc(/C=N/Nc2cc(N3CCCC3)nc(N3CCCC3)n2)c1	-29	29	57*	-1	-1
COc1ccccc1C(=O)N/N=C/C(C)=C/c1ccccc1	-9	9	-1	35*	8
COc1cccc(C(=O)NC2CC3CCC(C2)N3Cc2ccccc2)c1 (centres undefined)	-1	1	0	39*	-1
CC(=O)c1ccc(OCc2cc(C(=O)N3CCN(c4ccccc4)CC3C)no2)cc1 (centres undefined)	-8	8	-8	6	0
COc1ccc(OC)c(/C=C/C(=O)OCC(=O)N2CCCCC2)c1	-31	31	-6	64*	-1
COc1ccc(OCC(=O)N2CCN(c3nnc(-c4ccc(C)cc4)c4ccccc34)CC2)cc1	-77	77*	-11	-6	0
O=C(CCCN1C(=O)/C(=C/c2cccs2)SC1=S)NNC(=O)c1ccccc1O	-104	104*	6	-3	0
COc1ccc(C(C)NC(=O)c2ccc(Cl)cc2)cc1OC (centres undefined)	2	-2	-2	-3	1
Cc1ccc(C(C)C)c(OCC(=O)OCC(=O)NC2CCS(=O)(=O)C2)c1 (centres undefined)	-5	5	-3	-3	-2
CC1(C)NC(=O)N(CC(=O)OCC(=O)c2ccc(F)cc2)C1=O	152*	-152	-1	-8	-1
COc1ccccc1N1CCN(C(=O)CCc2nnc3ccc(N4CCC(C)CC4)nn23)CC1	-10	10	-11	·	-1
CCn1c2ccccc2c2nnc(SCC(=O)Nc3c(C)n(C)n(-c4ccccc4)c3=O)nc21	-14	14	0	-2	-1
O=C(Nc1ccc(Cl)c(Cl)c1)C1C2C=CC3(O2)C1C(=O)N(CCN1CCCCC1)C3C(=O)NC1CCCCC1 (centres undefined)	-20	20	-7	-2	-1
O=C(NCc1ccncc1)c1ccc(NS(=O)(=O)c2ccc(F)cc2)cc1	10	-10	0	-4	1
COc1ccccc1N1C(=O)c2ccccc2NC1c1ccncc1 (centres undefined)	-16	16	4	-8	-1
Cn1c(=O)c(-c2ccccc2[N+](=O)[O-])c(Cl)c2ccccc21	10	-10	-6	·	0
CN(C(=O)c1ccccc1)C1c2c(ccc3ccccc23)OCC1CO (centres undefined)	25	-25	1	-5	-1
COc1cccc(-c2c(C(=O)N/N=C/c3ccoc3)nnn2-c2nonc2N)c1	-11	11	-8	6	-2
COc1ccc(-c2nn(CCC#N)cc2C=C(C#N)C#N)cc1	6	-6	-11	62*	-2
Cc1ccsc1CN(C)C(=O)C1CCC(=O)N(CCc2cccc(F)c2)C1 (centres undefined)	-10	10	-11	-2	0
Cc1ccc2nc(NC(=O)COC(=O)c3ccncc3)sc2c1	3	-3	-9	62*	33
CCOC(=O)C1=C(COC(=O)/C=C/c2ccc(OCC)c(OC)c2)NC(=O)NC1C (centres undefined)	-83	83*	-10	-4	-3
CCN(CC(=O)Nc1ccc(NC(C)=O)cc1)C(=O)/C=C/c1c(C)nn(-c2ccc(F)cc2)c1C	-70	?	-7	-4	-3
O=C(CSc1nnc(-c2ccccc2Cl)o1)N1CCCC1	·	·	-2	2	-3
CCOC(=O)c1c(Nc2ccc(Cl)cc2)sc(/C=C2\C=Nc3ccccc32)c1O	-91	91*	-9	-5	-1
